From ChEMBL document CHEMBL1157665, “Novel 4-thiazolidinone derivatives as potential antifungal and antibacterial drugs” (2010)
≈ marks a conversion by molar mass, not a printed value.

Assays:
Aspergillus versicolor [1] = assay: Antifungal activity against Aspergillus versicolor ATCC 11730 after 72 hrs by serial sub-cultivation method; assay type: functional; conditions: ATCC 11730, 72 h
Summary of the method: (§1)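 MFC was found by serial sub-cultivation of 2 µl into plates holding 100 µl broth per well, then incubation 72 h at 28 °C. MFC is the lowest concentration with no visible growth, taken as 99.5% killing of the original inoculum. Spore inocula came from malt agar cultures washed with 0.85% saline and 0.1% Tween 80.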

Pseudomonas aeruginosa [2] = assay: Antibacterial activity against Pseudomonas aeruginosa ATCC 27853 after 72 hrs by serial sub-cultivation method; assay type: functional; conditions: ATCC 27853, 72 h
Summary of the method: (§2)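 MBC was found by serial sub-cultivation of 2 µl from the MIC wells into plates holding 100 µl broth per well, then incubation for 72 h. MBC is the lowest concentration with no visible growth, i.e. 99.5% killing of the original inoculum. Bacterial inoculum was 1.0 × 10^4 cfu per well in LB broth. Duplicate, repeated three times.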

Trichoderma viride [3] = assay: Antifungal activity against Trichoderma viride IAM 5061 after 72 hrs by serial dilution method; assay type: functional; conditions: IAM 5061, 72 h
Summary of the method: (§3)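 Fungi were kept on malt agar at 4 °C and sub-cultured monthly. Spores were washed off the agar with sterile 0.85% saline containing 0.1% Tween 80 (v/v). Modified microdilution in 96-well plates. MIC is the lowest concentration with no visible growth under the binocular microscope. Inoculum checked on malt agar for contamination and validity.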

Bacillus cereus [4] = assay: Antibacterial activity against Bacillus cereus clinical isolate after 24 hrs; assay type: functional
Summary of the method: (§4)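 Broth microdilution MIC in 96-well plates. Compounds in LB broth with bacterial inoculum of 1.0 × 10^4 cfu per well, from suspensions adjusted with sterile saline to 1.0 × 10⁵ CFU/ml. Incubated 24 h at […] as printed. MIC taken as the lowest concentration with no visible growth under the binocular microscope. OD at 655 nm also read against blank. Streptomycin and ampicillin as positive controls. Duplicate, repeated three times.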

Talaromyces funiculosus [5] = assay: Antifungal activity against Penicillium funiculosum ATCC 36839 after 72 hrs by serial dilution method; assay type: functional; conditions: ATCC 36839, 72 h; summary of the method: as §3
Listeria monocytogenes [6] = assay: Antibacterial activity against Listeria monocytogenes NCTC 7973 after 72 hrs by serial sub-cultivation method; assay type: functional; conditions: NCTC 7973, 72 h; summary of the method: as §2
Staphylococcus aureus [7] = assay: Antibacterial activity against Staphylococcus aureus ATCC 6538 after 24 hrs; assay type: functional; conditions: ATCC 6538, 24 h; summary of the method: as §4
Escherichia coli [8] = assay: Antibacterial activity against Escherichia coli ATCC 35210 after 24 hrs; assay type: functional; conditions: ATCC 35210, 24 h; summary of the method: as §4
Proteus mirabilis [9] = assay: Antibacterial activity against Proteus mirabilis after 24 hrs; assay type: functional; summary of the method: as §4
Proteus mirabilis [10] = assay: Antibacterial activity against Proteus mirabilis after 72 hrs by serial sub-cultivation method; assay type: functional; summary of the method: as §2
Fulvia fulva [11] = assay: Antifungal activity against Fulvia fulva TK 5318 after 72 hrs by serial sub-cultivation method; assay type: functional; conditions: TK 5318, 72 h; summary of the method: as §1
Penicillium ochrochloron [12] = assay: Antifungal activity against Penicillium ochrochloron ATCC 9112 after 72 hrs by serial dilution method; assay type: functional; conditions: ATCC 9112, 72 h; summary of the method: as §3
Aspergillus fumigatus [13] = assay: Antifungal activity against Aspergillus fumigatus plant isolate after 72 hrs by serial sub-cultivation method
Salmonella typhimurium [14] = assay: Antibacterial activity against Salmonella Typhimurium ATCC 13311 after 24 hrs; assay type: functional, Salmonella enterica subsp. enterica serovar Typhimurium; conditions: Salmonella enterica, ATCC 13311, 24 h; summary of the method: as §4
Salmonella typhimurium [15] = assay: Antibacterial activity against Salmonella Typhimurium ATCC 13311 after 72 hrs by serial sub-cultivation method; assay type: functional, Salmonella enterica subsp. enterica serovar Typhimurium; conditions: Salmonella enterica, ATCC 13311, 72 h; summary of the method: as §2
Aspergillus flavus [16] = assay: Antifungal activity against Aspergillus flavus ATCC 9643 after 72 hrs by serial dilution method; assay type: functional; conditions: ATCC 9643, 72 h; summary of the method: as §3
Aspergillus niger [17] = assay: Antifungal activity against Aspergillus niger ATCC 6275 after 72 hrs by serial sub-cultivation method; assay type: functional; conditions: ATCC 6275, 72 h; summary of the method: as §1
Aspergillus flavus [18] = assay: Antifungal activity against Aspergillus flavus ATCC 9643 after 72 hrs by serial sub-cultivation method; assay type: functional; conditions: ATCC 9643, 72 h; summary of the method: as §1
Fulvia fulva [19] = assay: Antifungal activity against Fulvia fulva TK 5318 after 72 hrs by serial dilution method; assay type: functional; conditions: TK 5318, 72 h; summary of the method: as §3
Escherichia coli [20] = assay: Antibacterial activity against Escherichia coli ATCC 35210 after 72 hrs by serial sub-cultivation method; assay type: functional; conditions: ATCC 35210, 72 h; summary of the method: as §2
Pseudomonas aeruginosa [21] = assay: Antibacterial activity against Pseudomonas aeruginosa ATCC 27853 after 24 hrs; assay type: functional; conditions: ATCC 27853, 24 h; summary of the method: as §4
Micrococcus flavus [22] = assay: Antibacterial activity against Micrococcus flavus ATCC 10240 after 72 hrs by serial sub-cultivation method; assay type: functional; conditions: ATCC 10240, 72 h; summary of the method: as §2
Staphylococcus aureus [23] = assay: Antibacterial activity against Staphylococcus aureus ATCC 6538 after 72 hrs by serial sub-cultivation method; assay type: functional; conditions: ATCC 6538, 72 h; summary of the method: as §2
Aspergillus niger [24] = assay: Antifungal activity against Aspergillus niger ATCC 6275 after 72 hrs by serial dilution method; assay type: functional; conditions: ATCC 6275, 72 h; summary of the method: as §3
Bacillus cereus [25] = assay: Antibacterial activity against Bacillus cereus clinical isolate after 72 hrs by serial sub-cultivation method; assay type: functional; summary of the method: as §2
Micrococcus flavus [26] = assay: Antibacterial activity against Micrococcus flavus ATCC 10240 after 24 hrs; assay type: functional; conditions: ATCC 10240, 24 h; summary of the method: as §4
Aspergillus fumigatus [27] = assay: Antifungal activity against Aspergillus fumigatus plant isolate after 72 hrs by serial dilution method
Listeria monocytogenes [28] = assay: Antibacterial activity against Listeria monocytogenes NCTC 7973 after 24 hrs; assay type: functional; conditions: NCTC 7973, 24 h; summary of the method: as §4
Aspergillus versicolor [29] = assay: Antifungal activity against Aspergillus versicolor ATCC 11730 after 72 hrs by serial dilution method; assay type: functional; conditions: ATCC 11730, 72 h; summary of the method: as §3
Talaromyces funiculosus [30] = assay: Antifungal activity against Penicillium funiculosum ATCC 36839 after 72 hrs by serial sub-cultivation method; assay type: functional; conditions: ATCC 36839, 72 h; summary of the method: as §1
Trichoderma viride [31] = assay: Antifungal activity against Trichoderma viride IAM 5061 after 72 hrs by serial sub-cultivation method; assay type: functional; conditions: IAM 5061, 72 h; summary of the method: as §1
Penicillium ochrochloron [32] = assay: Antifungal activity against Penicillium ochrochloron ATCC 9112 after 72 hrs by serial sub-cultivation method; assay type: functional; conditions: ATCC 9112, 72 h; summary of the method: as §1

Compound | MFC (Aspergillus versicolor [1]) | MBC (Pseudomonas aeruginosa [2]) | MIC (Trichoderma viride [3]) | MIC (Bacillus cereus [4]) | MIC (Talaromyces funiculosus [5]) | MBC (Listeria monocytogenes [6]) | MIC (Staphylococcus aureus [7]) | MIC (Escherichia coli [8]) | MIC (Proteus mirabilis [9]) | MBC (Proteus mirabilis [10]) | MFC (Fulvia fulva [11]) | MIC (Penicillium ochrochloron [12]) | MFC (Aspergillus fumigatus [13]) | MIC (Salmonella typhimurium [14]) | MBC (Salmonella typhimurium [15]) | MIC (Aspergillus flavus [16]) | MFC (Aspergillus niger [17]) | MFC (Aspergillus flavus [18]) | MIC (Fulvia fulva [19]) | MBC (Escherichia coli [20]) | also measured
O=C1CS/C(=N/c2nc(C34CC5CC(CC(C5)C3)C4)cs2)N1 | 33.5 µM (≈ 11.2 µg/mL) | 47.6 µM (≈ 15.9 µg/mL) | 11.9 µM (≈ 3.97 µg/mL) | 17.9 µM (≈ 5.97 µg/mL) | 17.9 µM (≈ 5.97 µg/mL) | 47.6 µM (≈ 15.9 µg/mL) | 23.8 µM (≈ 7.94 µg/mL) | 23.8 µM (≈ 7.94 µg/mL) | 47.6 µM (≈ 15.9 µg/mL) | 71.7 µM (≈ 23.9 µg/mL) | 11.9 µM (≈ 3.97 µg/mL) | 6 µM (≈ 2 µg/mL) | 23.8 µM (≈ 7.94 µg/mL) | 23.8 µM (≈ 7.94 µg/mL) | 47.6 µM (≈ 15.9 µg/mL) | 17.9 µM (≈ 5.97 µg/mL) | 23.8 µM (≈ 7.94 µg/mL) | 23.8 µM (≈ 7.94 µg/mL) | 6 µM (≈ 2 µg/mL) | 47.6 µM (≈ 15.9 µg/mL) | MIC (Pseudomonas aeruginosa [21]): 17.9 µM (≈ 5.97 µg/mL); MBC (Micrococcus flavus [22]): 47.6 µM (≈ 15.9 µg/mL); MBC (Staphylococcus aureus [23]): 47.6 µM (≈ 15.9 µg/mL); MIC (Aspergillus niger [24]): 11.9 µM (≈ 3.97 µg/mL); MBC (Bacillus cereus [25]): 23.8 µM (≈ 7.94 µg/mL); MIC (Micrococcus flavus [26]): 23.8 µM (≈ 7.94 µg/mL); MIC (Aspergillus fumigatus [27]): 11.9 µM (≈ 3.97 µg/mL); MIC (Listeria monocytogenes [28]): 23.8 µM (≈ 7.94 µg/mL); MIC (Aspergillus versicolor [29]): 23.8 µM (≈ 7.94 µg/mL); MFC (Talaromyces funiculosus [30]): 23.8 µM (≈ 7.94 µg/mL); MFC (Trichoderma viride [31]): 23.8 µM (≈ 7.94 µg/mL); MFC (Penicillium ochrochloron [32]): 23.8 µM (≈ 7.94 µg/mL)
O=C1N/C(=N/c2nc(C34CC5CC(CC(C5)C3)C4)cs2)S/C1=C\c1ccccc1[N+](=O)[O-] | 16.1 µM (≈ 7.51 µg/mL) | 43 µM (≈ 20.1 µg/mL) | 10.8 µM (≈ 5.04 µg/mL) | 10.8 µM (≈ 5.04 µg/mL) | 10.8 µM (≈ 5.04 µg/mL) | 43 µM (≈ 20.1 µg/mL) | 16.1 µM (≈ 7.51 µg/mL) | 21.5 µM (≈ 10 µg/mL) | 43 µM (≈ 20.1 µg/mL) | 64.5 µM (≈ 30.1 µg/mL) | 10.8 µM (≈ 5.04 µg/mL) | 10.8 µM (≈ 5.04 µg/mL) | 21.5 µM (≈ 10 µg/mL) | 21.5 µM (≈ 10 µg/mL) | 43 µM (≈ 20.1 µg/mL) | 16.1 µM (≈ 7.51 µg/mL) | 21.5 µM (≈ 10 µg/mL) | 21.5 µM (≈ 10 µg/mL) | 5.4 µM (≈ 2.52 µg/mL) | 43 µM (≈ 20.1 µg/mL) | MIC (Pseudomonas aeruginosa [21]): 21.5 µM (≈ 10 µg/mL); MBC (Micrococcus flavus [22]): 43 µM (≈ 20.1 µg/mL); MBC (Staphylococcus aureus [23]): 21.5 µM (≈ 10 µg/mL); MIC (Aspergillus niger [24]): 16.1 µM (≈ 7.51 µg/mL); MBC (Bacillus cereus [25]): 21.5 µM (≈ 10 µg/mL); MIC (Micrococcus flavus [26]): 21.5 µM (≈ 10 µg/mL); MIC (Aspergillus fumigatus [27]): 10.8 µM (≈ 5.04 µg/mL); MIC (Listeria monocytogenes [28]): 21.5 µM (≈ 10 µg/mL); MIC (Aspergillus versicolor [29]): 10.8 µM (≈ 5.04 µg/mL); MFC (Talaromyces funiculosus [30]): 21.5 µM (≈ 10 µg/mL); MFC (Trichoderma viride [31]): 21.5 µM (≈ 10 µg/mL); MFC (Penicillium ochrochloron [32]): 21.5 µM (≈ 10 µg/mL)
